Data taken from ChEMBL document CHEMBL1128231, “Amphoteric drugs. 3. Synthesis and antiallergic activity of 3-[(5,11-dihydro[1]benzoxepino[4,3-b]pyridin-11-ylidene)piperidino]propionic acid derivatives and related compounds” (J Med Chem, 1995).

Legend:
Rattus norvegicus [1] = test: Antiallergic activity was evaluated by inhibitory effect on 48/80-induced lethality in rats at a dose 1 (mg/kg, po); assay type: functional
In short: (§1)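 Male Wistar rats, 6 weeks old, fasted 24 h, n = 5. Survival beyond 2 h scored all-or-none; percent inhibition of lethality recorded at each oral dose.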

Rattus norvegicus [2] = test: Antiallergic activity was evaluated by inhibitory effect on 48/80-induced lethality in rats at a dose 0.1 (mg/kg, po); assay type: functional; in short: as §1
Rattus norvegicus [3] = test: Antiallergic activity was evaluated by inhibitory effect on compound 48/80-induced lethality in rats at a dose 10 (mg/kg, po); assay type: functional; in short: as §1
Rattus norvegicus [4] = test: Antiallergic activity was evaluated by inhibitory effect on compound 48/80-induced lethality in rats at a dose 0.01 (mg/kg, po); assay type: functional; in short: as §1
[5] = Selectivity as the ratio of ID50 value to that of ED50 value in mice.; assay type: functional
In short: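 Ratio B/A: B = oral ID50 for ex vivo [3H]mepyramine binding in mouse brain membranes (1 h post-dose); A = oral ED50 against histamine-induced skin vascular permeability in mice.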

Mus musculus [6] = test: Inhibitory effect on histamine-induced increase in vascular permeability in mice upon oral administration; assay type: functional
In short: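 Male ICR mice (6 weeks, starved 20 h) dosed orally; 1 h later, under light ether, intradermal histamine dihydrochloride 2.5 µg/site plus saline after iv 0.2 mL 1% Evans blue. Killed 30 min later; extravasated dye extracted and assayed. ED50 from log-logit dose–percent inhibition, least squares, with 95% confidence limits.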

Mus musculus [7] = test: Tested for Hexobarbital-induced anesthesia in mice by measuring dose which produced 50% increase of the sleeping time upon oral administration; assay type: functional; details: read-out: ID50 (the source's name)
In short: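 Male ICR mice (5 weeks, starved 20–24 h) dosed orally; 1 h later hexobarbital 80 mg/kg ip. Sleeping time = duration of loss of righting reflex; responders show >50% increase over controls. ID50 from number responding at each dose by Litchfield–Wilcoxon, with 95% confidence limits.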

[8] = biological target: Histamine H1 receptor (Mus musculus) (UniProt P70174); test: Ex vivo inhibition of [3H]mepyramine binding to mouse brain membrane H1 receptor after oral administration; assay type: functional, organism-based
In short: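 Male ICR mice (6 weeks, starved 24 h) dosed orally with compound or vehicle; brain taken 1 h later and homogenized in 40 volumes 50 mM phosphate buffer pH 7.4. Membranes incubated with [3H]mepyramine (final 2 nM), 25 °C, 30 min; filtered, scintillation counted.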

[9] = Octanol-buffer partition coefficient determined by dividing its equilibrium organic concentration by its aqueous concentration; assay type: physicochemical; details: octanol/water
In short: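 Sample dissolved at 10 µg/mL in Sørensen buffer pH 7.4; equal volumes buffer and 1-octanol shaken 24 h at 25 °C, centrifuged. Each phase quantified by HPLC (UV 254 nm, ODS column, 0.03 M phosphate pH 3.0–CH3CN 7:3). PCoct = organic/aqueous equilibrium concentration.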

Cavia porcellus [10] = test: Histamine induced in lethality in guinea pigs at 8 hr after oral dose of 0.3 mg/kg; assay type: functional
In short: (§2)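 Male Hartley guinea pigs, 6 weeks old, fasted 24 h, n = 10, dosed orally. Eight hours later histamine dihydrochloride given iv at a lethal dose of 1 mg/kg. Survival beyond 30 min scored all-or-none; percent inhibition of lethality reported.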

Cavia porcellus [11] = test: Histamine induced in lethality in guinea pigs at 8 hr after oral dose of 0.02 mg/kg; assay type: functional; in short: as §2
Cavia porcellus [12] = species: Cavia porcellus; test: animal or person; details: po, 8 h, read-out: Inhibition

Chain of Histamine H1 receptor (Mus musculus) (P70174 whole entry): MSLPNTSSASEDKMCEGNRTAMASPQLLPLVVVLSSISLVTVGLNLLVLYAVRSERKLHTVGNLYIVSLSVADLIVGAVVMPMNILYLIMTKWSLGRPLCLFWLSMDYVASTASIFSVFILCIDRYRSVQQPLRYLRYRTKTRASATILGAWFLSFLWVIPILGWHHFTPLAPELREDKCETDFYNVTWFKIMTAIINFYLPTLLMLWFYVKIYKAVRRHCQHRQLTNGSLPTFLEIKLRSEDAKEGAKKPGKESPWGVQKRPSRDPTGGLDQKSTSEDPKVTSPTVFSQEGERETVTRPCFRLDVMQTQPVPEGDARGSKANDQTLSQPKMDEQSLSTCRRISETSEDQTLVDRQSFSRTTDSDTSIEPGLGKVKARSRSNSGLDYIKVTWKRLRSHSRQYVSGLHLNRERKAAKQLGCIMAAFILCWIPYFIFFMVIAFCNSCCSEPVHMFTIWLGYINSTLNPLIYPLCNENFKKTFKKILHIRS

Structure (SMILES) | Inhibition (Rattus norvegicus [1]) [%] | Inhibition (Rattus norvegicus [2]) [%] | Inhibition (Rattus norvegicus [3]) [%] | Inhibition (Rattus norvegicus [4]) [%] | Selectivity [5] | ED50 (Mus musculus [6]) [mg/kg] | ID50 [8] [mg/kg] | other results
O=C(O)CCN1CCC(=C2c3cc(Cl)ccc3OCc3cccnc32)CC1 | 100 | 0 |  |  |  |  |  | 
COc1ccc2c(c1)OCc1cccnc1C2=C1CCN(CCC(=O)O)CC1 | 20 | 0 | 100 |  |  |  |  | 
COc1ccc2c(c1)C(=C1CCN(CCC(=O)O)CC1)c1ncccc1CO2 | 60 | 20 | 80 | 0 |  |  |  | 
O=C(O)CCN1CCC(=C2c3ccc(Br)cc3OCc3cccnc32)CC1 | 60 | 40 | 100 | 0 |  |  |  | 
O=C(O)CCN1CCC(=C2c3ccccc3OCc3ncccc32)CC1 | 100 | 40 |  | 0 | 340 | 0.01 | 3.4 | ED50 (Mus musculus [7]): > 100 mg/kg; PCoct [9]: 0.56
COc1ccc2c(c1)OCc1ncccc1C2=C1CCN(CCC(=O)O)CC1 | 100 | 40 |  | 0 |  |  |  | 
CC(=O)c1ccc2c(c1)C(=C1CCN(CCC(=O)O)CC1)c1ncccc1CO2 | 20 | 0 | 100 |  |  |  |  | 
O=C(O)CCN1CCC(=C2c3cccc(Cl)c3OCc3cccnc32)CC1 | 60 | 0 | 100 |  |  |  |  | 
CCOC(=O)N1CCC(=C2c3ccc(Cl)cc3CCc3cccnc32)CC1 [LORATADINE] |  |  |  |  |  | 0.21 |  | inhibition in vivo at 0.3 mg/kg (Cavia porcellus [10]): 80%
Cc1ccc2c(c1)OCc1ncccc1C2=C1CCN(CCC(=O)O)CC1 | 60 | 20 | 100 | 0 |  |  |  | 
CN1CCC(=C2c3ccccc3CC(=O)c3sccc32)CC1 [KETOTIFEN] |  |  |  |  | 2.8 | 0.23 | 0.65 | inhibition in vivo at 0.02 mg/kg (Cavia porcellus [11]): 10%
O=C(O)CCN1CCC(=C2c3ccccc3OCc3cccnc32)CC1 | 100 | 0 |  |  | 1600 | 0.012 | 19 | ED50 (Mus musculus [7]): > 100 mg/kg; PCoct [9]: 0.52
O=C(O)CCN1CCC(=C2c3ccc(F)cc3OCc3cccnc32)CC1 | 100 | 40 |  | 0 | 560 | 0.025 | 14 | ED50 (Rattus norvegicus [3]): 0.29 mg/kg; inhibition in vivo at 0.3 mg/kg (Cavia porcellus [10]): 90%
CC(CN1CCC(=C2c3ccc(F)cc3OCc3ncccc32)CC1)C(=O)O (configuration not stated) |  | 100 |  | 20 |  |  |  | 
CN1CCC(=C2c3ccccc3OCc3cccnc32)CC1 | 100 | 0 |  |  | 18 | 0.011 | 0.2 | ED50 (Mus musculus [7]): > 100 mg/kg; PCoct [9]: 28.4
O=C(O)CCN1CCC(=C2c3cc(F)ccc3OCc3ncccc32)CC1 | 100 | 60 |  | 0 |  |  |  | 

Structure (SMILES) | Inhibition (Rattus norvegicus [1]) [%] | Inhibition (Rattus norvegicus [2]) [%] | Inhibition (Rattus norvegicus [3]) [%] | Inhibition (Rattus norvegicus [4]) [%] | Selectivity [5] | ED50 (Mus musculus [6]) [mg/kg] | ID50 [8] [mg/kg] | other results
Cc1ccc(/C(=C\CN2CCCC2)c2cccc(/C=C/C(=O)O)n2)cc1 [ACRIVASTINE] |  |  |  |  | >480 | 0.63 | > 300 | inhibition in vivo at 0.16 mg/kg (Cavia porcellus [12]): 0%; ED50 (Rattus norvegicus [3]): 3.3 mg/kg
O=C(O)CCN1CCC(=C2c3cc(F)ccc3OCc3cccnc32)CC1 | 20 | 0 | 100 |  |  |  |  | 
O=C(O)CCN1CCC(=C2c3ccc(F)cc3OCc3ncccc32)CC1 |  | 100 |  | 40 | 680 | 0.0037 | 2.5 | ED50 (Rattus norvegicus [3]): 0.034 mg/kg; inhibition in vivo at 0.3 mg/kg (Cavia porcellus [10]): 60%
O=C(O)CCN1CCC(=C2c3cccc(F)c3OCc3cccnc32)CC1 | 100 | 20 |  | 0 |  |  |  | 
O=C(O)CCN1CCC(=C2c3cc(C(=O)O)ccc3OCc3cccnc32)CC1 | 0 |  | 20 |  |  |  |  | 
O=C(O)CCN1CCC(=C2c3cccc([N+](=O)[O-])c3OCc3cccnc32)CC1 | 0 |  | 60 |  |  |  |  | 
O=C(O)CCN1CCC(=C2c3ccc(Cl)cc3OCc3ncccc32)CC1 | 100 | 80 |  | 40 |  |  |  | 
CN1CCC(=C2c3ccccc3OCc3ncccc32)CC1 | 100 | 0 |  |  | 20 | 0.025 | 0.49 | ED50 (Mus musculus [7]): 9.9 mg/kg; PCoct [9]: 54.3
O=C(O)CCN1CCC(=C2c3cc([N+](=O)[O-])ccc3OCc3cccnc32)CC1 | 20 | 0 | 80 |  |  |  |  | 
O=C(O)CCN1CCC(=C2c3ccccc3COc3ccccc32)CC1 | 100 | 60 |  | 20 | 16 | 0.0038 | 0.062 | ED50 (Mus musculus [7]): 16 mg/kg; PCoct [9]: 9.66
CC(CN1CCC(=C2c3ccc(F)cc3OCc3cccnc32)CC1)C(=O)O (configuration not stated) | 100 | 60 |  | 20 | 210 | 0.011 | 2.3 | 
O=C(O)CCN1CCC(=C2c3ccc(Cl)cc3OCc3cccnc32)CC1 | 80 | 0 | 100 |  |  |  |  | 
CC(CC(=O)O)N1CCC(=C2c3ccc(F)cc3OCc3cccnc32)CC1 (configuration not stated) | 0 |  | 100 |  |  |  |  | 
Cc1ccc2c(c1)OCc1cccnc1C2=C1CCN(CCC(=O)O)CC1 | 40 | 20 | 100 | 0 |  |  |  | 
CN1CCC(=C2c3ccccc3COc3ccccc32)CC1 | 60 | 0 | 100 |  | 22 | 0.035 | 0.77 | ED50 (Mus musculus [7]): 0.73 mg/kg
